Data on 35 molecules can be found in article PMC3074353 (Biochemistry, 2011).

The target of assay [1] is T1, RPTPα (amino acids 224–802) (Homo sapiens, UniProt P18433). Briefly: PTP activity assay with synthetic pY peptides as substrates, RPTPα. To be noted: for kcat/KM: same buffer pH 7.4, three or more independent experiments; for Km: same buffer pH 7.4, mean ± SD, three or more independent experiments. The assay is classed as biochemical.
Assay [2] has as its system catalytic domain of SHP-2 [SHP-2(ΔSH2)]. Kind of assay: PTP activity assay with synthetic pY peptides as substrates, SHP-2. Conditions: for Km / kcat/KM: same buffer pH 7.4, three or more independent experiments; for Km: mean ± SD. The assay is classed as biochemical.
For assay [3], the system named is catalytic domain of SHP-1 [SHP-1(ΔSH2)]. Briefly: PTP activity assay with synthetic pY peptides as substrates, SHP-1. Conditions: for Km / kcat/KM: same buffer pH 7.4, three or more independent experiments; for Km: mean ± SD. The assay is classed as biochemical.
Sequence of catalytic domain of SHP-1 [SHP-1(ΔSH2)] (P29350 244-515 limits assumed, stated change not applied): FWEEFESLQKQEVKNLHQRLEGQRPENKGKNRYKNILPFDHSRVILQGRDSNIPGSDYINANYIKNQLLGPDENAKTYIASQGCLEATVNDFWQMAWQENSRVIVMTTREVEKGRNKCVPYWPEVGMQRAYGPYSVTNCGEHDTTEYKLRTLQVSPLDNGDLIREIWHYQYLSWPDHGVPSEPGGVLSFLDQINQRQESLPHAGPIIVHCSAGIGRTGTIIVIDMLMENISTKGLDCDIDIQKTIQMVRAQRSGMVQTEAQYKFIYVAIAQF
In assay [4] the target is T2, PTP1B (amino acids 1–321) (Homo sapiens, UniProt P18031).
T2 sequence (P18031 1-321): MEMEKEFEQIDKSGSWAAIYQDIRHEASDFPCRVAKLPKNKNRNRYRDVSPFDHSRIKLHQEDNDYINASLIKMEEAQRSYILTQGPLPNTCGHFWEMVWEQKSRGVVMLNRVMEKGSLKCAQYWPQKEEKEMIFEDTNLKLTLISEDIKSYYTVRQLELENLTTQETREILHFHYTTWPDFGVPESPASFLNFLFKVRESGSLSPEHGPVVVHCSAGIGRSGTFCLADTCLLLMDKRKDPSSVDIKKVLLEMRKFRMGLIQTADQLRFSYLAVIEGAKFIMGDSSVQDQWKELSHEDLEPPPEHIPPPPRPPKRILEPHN
Kind of assay: PTP activity assay with synthetic pY peptides as substrates, PTP1B. The assay is classed as biochemical. The method, boiled down: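 PTP1B catalytic fragment (residues 1–321) expressed in E. coli, quantified by Bradford against BSA. For alanine-scan peptides, kinetic constants came from fitting progress curves to the integrated Michaelis–Menten equation.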

The target in assay [5] is T2, PTP1B (amino acids 1–321). To be noted: ref [36], cited from earlier work.
For assay [6], the target named is T1, RPTPα (amino acids 224–802). To be noted: literature value, ref [20]; cited from earlier work.

Where two headings read alike, the source gives them in different places.

Broadly, the kcat/KM is the turnover number divided by the Michaelis constant. As to `O=P(O)(O)Oc1ccccc1` [Phenyl phosphate, reference compound], in assay [1], the kcat/KM amounted to 20 M⁻¹ s⁻¹.

In general, Km refers to the concentration of substrate that gives half-maximal velocity. `O=[N+]([O-])c1ccc(OP(=O)(O)O)cc1` [pNPP, reference compound]: in assay [1], the Km was determined as 2700 ± 300 µM and the kcat/KM was found to be 190 M⁻¹ s⁻¹.

Turning to ADEDFpYAA, in assay [2] (SHP-2), the Km was 34 ± 2 µM and the kcat/KM was determined as 820000 M⁻¹ s⁻¹.

For AYTEpYTpYAA, in assay [3] (SHP-1), the Km worked out at 9.1 ± 1 µM and the kcat/KM was 1.9e+06 M⁻¹ s⁻¹.

For Ac-AAAAApYEEVH-NH2, the kcat/KM in assay [1] is 39000 M⁻¹ s⁻¹.

As for Ac-AAAAApYRHRR-NH2, in assay [4], the kcat/KM value is recorded as > 10^5 M^−1 s^−1. For the same molecule, in assay [1], the Km came out at 2600 ± 200 µM and the kcat/KM came to 12000 M⁻¹ s⁻¹.

On to Ac-AAAApYAAAA-NH2, for which the kcat/KM in assay [5] (literature value) is on record as 1.3 ^b μM^−1 s^−1. In addition, the kcat/KM value in assay [5] was 1.3e+06 M⁻¹ s⁻¹.

Turning to Ac-AKFEDTpYAA-NH2, in assay [3] (SHP-1), the Km turned out to be 58 ± 13 µM and the kcat/KM is 340000 M⁻¹ s⁻¹.

As for Ac-ARKRIpYAA-NH2, the kcat/KM value in assay [4] is > 10^5 M^−1 s^−1. For the same molecule, in assay [1], the Km came out at 490 ± 30 µM and the kcat/KM turned out to be 80000 M⁻¹ s⁻¹.

Take Ac-ASSDDpYAA-NH2: in assay [1], the kcat/KM was 13000 M⁻¹ s⁻¹.

For the molecule Ac-AVWEFpYpYAA-NH2, in assay [3] (SHP-1), the Km was 7.5 ± 2 µM and the kcat/KM was 3.3e+06 M⁻¹ s⁻¹.

Take Ac-ApYpYWTApYAA-NH2: in assay [4], the kcat/KM value amounted to 1.51e+07 M⁻¹ s⁻¹.

As to Ac-DWEDFpYAA-NH2, in assay [2] (SHP-2), the Km is 17 ± 2 µM and the specificity constant (kcat/KM) is 1.7e+06 M⁻¹ s⁻¹.

Consider Ac-EIFDFpYAA-NH2, for which, in assay [3] (SHP-1), the Km was 27 ± 4 µM and the kcat/KM was determined as 1.2e+06 M⁻¹ s⁻¹. In assay [2] (SHP-2), the Km turned out to be 54 ± 6 µM and the kcat/KM was 480000 M⁻¹ s⁻¹.

For Ac-FDIDIpYAA-NH2, in assay [3] (SHP-1), the Km was 13 ± 1 µM and the kcat/KM came out at 2.5e+06 M⁻¹ s⁻¹. In addition, in assay [2] (SHP-2), the Km worked out at 39 ± 5 µM and the kcat/KM worked out at 770000 M⁻¹ s⁻¹.

As to Ac-FYDIDpYAA-NH2, the Km in assay [3] (SHP-1) was 28 ± 2 µM; in assay [2] (SHP-2), 66 ± 13 µM. Also, the kcat/KM in assay [3] (SHP-1) worked out at 2.4e+06 M⁻¹ s⁻¹; in assay [2] (SHP-2), 750000 M⁻¹ s⁻¹.

Ac-RRISTpYAA-NH2: in assay [4], the kcat/KM value is reported as > 10^5 M^−1 s^−1. Further, in assay [1], the Km amounted to 1200 ± 100 µM and the kcat/KM came to 41000 M⁻¹ s⁻¹.

As for Ac-RTLAApYAAAA-NH2, the kcat/KM value in assay [4] turned out to be 510000 M⁻¹ s⁻¹.

In the case of Ac-RTLAApYEEVH-NH2, in assay [4], the kcat/KM value worked out at 840000 M⁻¹ s⁻¹.

Ac-RTLAApYRFQK-NH2: the kcat/KM value in assay [4] is 220000 M⁻¹ s⁻¹.

In the case of Ac-SASASpYDWEF-NH2, in assay [3] (SHP-1), the “increase of kcat/KM relative to Ac-SASASpYSASA-NH2” value was found to be 19 fold, the Km was 48 ± 9 µM and the kcat/KM came to 250000 M⁻¹ s⁻¹. Further, in assay [2] (SHP-2), the “increase of kcat/KM relative to Ac-SASASpYSASA-NH2” value was 10 fold, the Km was found to be 180 ± 7 µM and the kcat/KM was found to be 190000 M⁻¹ s⁻¹.

As to Ac-SASASpYSASA-NH2, the Km came to 1990 ± 420 µM in assay [3] (SHP-1), 2300 ± 400 µM in assay [2] (SHP-2) and 530 ± 150 µM in assay [1]. The kcat/KM came to 13000 M⁻¹ s⁻¹ in assay [3] (SHP-1), 18000 M⁻¹ s⁻¹ in assay [2] (SHP-2) and 43000 M⁻¹ s⁻¹ in assay [1].

On to Ac-WAGDDpYAA-NH2, for which, in assay [3] (SHP-1), the Km was determined as 45 ± 5 µM and the kcat/KM was determined as 1.3e+06 M⁻¹ s⁻¹. The “higher reactivity to SHP-1 than to SHP-2 (kcat/KM ratio)” value in assay [3] (SHP-1 versus SHP-2) amounted to 2.5 fold. In assay [2] (SHP-2), the Km stood at 68 ± 15 µM and the kcat/KM turned out to be 530000 M⁻¹ s⁻¹.

Regarding Ac-WDEDFpYAA-NH2, in assay [2] (SHP-2), the Km turned out to be 43 ± 2 µM and the kcat/KM is 1.1e+06 M⁻¹ s⁻¹.

Consider Ac-WDEDFpYDWEF-NH2, for which, in assay [3] (SHP-1), the kcat/KM value amounted to 2.3e+07 M⁻¹ s⁻¹, the Km amounted to 3.2 ± 0.3 µM and the kcat/KM was 2.3e+07 M⁻¹ s⁻¹. Moreover, in assay [2] (SHP-2, C-terminal SASA replaced by acidic motif DWEF), the “increase of activity relative to peptide 6 (Ac-WDEDFpYSASA-NH2)” value came to 6.2 fold. Also, in assay [2] (SHP-2), the Km was found to be 6.3 ± 0.4 µM and the kcat/KM turned out to be 6.8e+06 M⁻¹ s⁻¹.

Turning to Ac-WDEDFpYSASA-NH2, the “increase of kcat/KM relative to Ac-SASASpYSASA-NH2” value in assay [3] (SHP-1) is on record as 54 fold; in assay [2] (SHP-2), 61 fold. Also, the values for the Km in assay [3] (SHP-1) and in assay [2] (SHP-2) were 53 ± 10 µM and 46 ± 10 µM, respectively. The kcat/KM in assay [3] (SHP-1) turned out to be 700000 M⁻¹ s⁻¹; in assay [2] (SHP-2) it was 1.1e+06 M⁻¹ s⁻¹; in assay [1] it was 69000 M⁻¹ s⁻¹. Further, in assay [2] (SHP-2 versus SHP-1), the “higher activity of SHP-2 than of SHP-1 (kcat/KM ratio)” value turned out to be 1.6 fold.

In the case of DAEDFpYAA, in assay [2] (SHP-2), the Km worked out at 28 ± 3 µM and the kcat/KM worked out at 1.1e+06 M⁻¹ s⁻¹.

As for DFEDFpYAA, in assay [2] (SHP-2), the Km turned out to be 23 ± 2 µM and the kcat/KM was determined as 1.6e+06 M⁻¹ s⁻¹.

Turning to EADTApYAA, in assay [1], the Km amounted to 1400 ± 100 µM and the kcat/KM turned out to be 19000 M⁻¹ s⁻¹.

On to FDEDFpYAA, for which, in assay [2] (SHP-2), the Km stood at 31 ± 6 µM and the kcat/KM stood at 1e+06 M⁻¹ s⁻¹.

In general, kcat refers to the number of substrate molecules converted per active site and unit of time at saturation. As for LIEDNEpYTARQGA, in assay [6], the Km is 770 ± 20 µM, the kcat is 8.3 ± 0.2 s⁻¹ and the kcat/KM is 11000 M⁻¹ s⁻¹.

As for TATEPQpYQPGENL, in assay [6], the Km was 1070 ± 30 µM, the kcat is 9.7 ± 0.2 s⁻¹ and the kcat/KM was 9100 M⁻¹ s⁻¹.

Consider TSTEPQpYQPGENL, for which, in assay [6], the Km was 1160 ± 140 µM, the kcat is 8.9 ± 0.5 s⁻¹ and the kcat/KM was 7700 M⁻¹ s⁻¹.

With WDEDFpYRWKF, in assay [3] (SHP-1), the Km stood at 150 ± 15 µM and the kcat/KM came to 280000 M⁻¹ s⁻¹. Besides, in assay [2] (SHP-2), the Km is 210 ± 35 µM and the kcat/KM is 340000 M⁻¹ s⁻¹.

WRKRFpYDWEF: in assay [3] (SHP-1), the Km came out at 780 ± 640 µM and the kcat/KM worked out at 2200 M⁻¹ s⁻¹. In addition, in assay [2] (SHP-2), the Km was 560 ± 140 µM and the kcat/KM is 2300 M⁻¹ s⁻¹.
